# Several values for one entry are separate records, joined by “and”; a condition that tells them apart may be missing. Equal values may be shown once.
# Tested on: Fibroblast
# Assay: Multiplex assay against human fibroblast
# Type: toxicity, cell-based
# Outline: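 Phenotypes for tubulin, mitochondrial mass and membrane permeability are expressed as per cents of healthy-nucleus cells. Cells were stained live at seeding with Hoechst33342, BioTracker Green Microtubule Cytoskeleton Dye, MitoTracker Red and Annexin V Alexa Fluor 680, then imaged after compound addition on a CQ1 microscope at 37°C and 5% CO2. Machine-learning gating in CellPathfinder separated Hoechst high-intensity objects from normal cells, divided normal cells by nuclear state (healthy, pyknosed, fragmented) and divided pyknosed cells into mitotic or apoptotic.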
# [1] = 12 h, 1 µM, compound concentration 1 uM
# [2] = 12 h, 10 µM, compound concentration 10 uM
# [3] = 24 h, 1 µM, compound concentration 1 uM
# [4] = 24 h, 10 µM, compound concentration 10 uM
# [5] = 48 h, 1 µM, compound concentration 1 uM
# [6] = 48 h, 10 µM, compound concentration 10 uM
compound,measurement,setting,value
Cn1ncnc1COc1nn2c(-c3cc(F)ccc3F)nnc2cc1C(C)(C)C,Population Apoptotic (%),[1],5.08% and 12.9%
same,Population Fragmented Nuclei (%),[1],11.68% and 7.25%
same,Population Healthy Nuclei (%),[1],58.38% and 76.68%
same,Population Hoechst High Intensity Objects (%),[1],0%
same,Population Mitochondria Different-Phenotype (%),[1],6.09% and 8.11%
same,Population Mitotic Cells (%),[1],94.92% and 87.1%
same,Population Normal (%),[1],100%
same,Population Pyknosed Nuclei (%),[1],29.95% and 16.06%
same,Population Tubulin-Different-Phenotype (%),[1],13.04% and 21.62%
same,Total Cell Count,[1],197 and 193
same,Population Apoptotic (%),[2],6.76% and 16.22%
same,Population Healthy Nuclei (%),[2],51.12% and 80%
same,Population Hoechst High Intensity Objects (%),[2],0%
same,Population Mitochondria Different-Phenotype (%),[2],14.04% and 8.67%
same,Population Mitotic Cells (%),[2],93.24% and 83.78%
same,Population Normal (%),[2],100%
same,Population Pyknosed Nuclei (%),[2],33.18% and 15.1%
same,Population Tubulin-Different-Phenotype (%),[2],35.96% and 51.02%
same,Total Cell Count,[2],223 and 245
same,Population Fragmented Nuclei (%),[3],8.72% and 5.03%
same,Population Healthy Nuclei (%),[3],67.89% and 83.42%
same,Population Hoechst High Intensity Objects (%),[3],0%
same,Population Mitochondria Different-Phenotype (%),[3],1.35% and 7.23%
same,Population Mitotic Cells (%),[3],94.12% and 60.87%
same,Population Normal (%),[3],100%
same,Population Pyknosed Nuclei (%),[3],23.39% and 11.56%
same,Population Tubulin-Different-Phenotype (%),[3],10.14% and 19.28%
same,Total Cell Count,[3],218 and 199
same,Population Apoptotic (%),[4],13.24% and 17.24%
same,Population Fragmented Nuclei (%),[4],8.07% and 9.51%
same,Population Healthy Nuclei (%),[4],61.43% and 79.47%
same,Population Hoechst High Intensity Objects (%),[4],0%
same,Population Mitochondria Different-Phenotype (%),[4],11.68% and 10.05%
same,Population Mitotic Cells (%),[4],86.76% and 82.76%
same,Population Normal (%),[4],100%
same,Population Pyknosed Nuclei (%),[4],30.49% and 11.03%
same,Population Tubulin-Different-Phenotype (%),[4],45.99% and 56.46%
same,Total Cell Count,[4],223 and 263
same,Population Fragmented Nuclei (%),[5],7.91% and 5.24%
same,Population Healthy Nuclei (%),[5],84.58% and 83.81%
same,Population Hoechst High Intensity Objects (%),[5],0%
same,Population Mitochondria Different-Phenotype (%),[5],12.15% and 3.41%
same,Population Mitotic Cells (%),[5],68.42% and 91.3%
same,Population Normal (%),[5],100%
same,Population Pyknosed Nuclei (%),[5],7.51% and 10.95%
same,Total Cell Count,[5],253 and 210
same,Population Apoptotic (%),[6],23.08% and 30.77%
same,Population Fragmented Nuclei (%),[6],10.08% and 8.8%
same,Population Healthy Nuclei (%),[6],78.99% and 86%
same,Population Hoechst High Intensity Objects (%),[6],0%
same,Population Mitochondria Different-Phenotype (%),[6],8.51% and 7.44%
same,Population Mitotic Cells (%),[6],76.92% and 69.23%
same,Population Normal (%),[6],100%
same,Population Pyknosed Nuclei (%),[6],10.92% and 5.2%
same,Population Tubulin-Different-Phenotype (%),[6],38.3% and 59.07%
same,Total Cell Count,[6],238 and 250
C=CC(=O)Nc1cc(Nc2nccc(-n3cc(CN(C)C)c(-c4ccccc4)n3)n2)c(OC)cc1N1CCOCC1 [LAZERTINIB],Population Fragmented Nuclei (%),[1],17.06% and 10.42%
same,Population Healthy Nuclei (%),[1],39.41% and 72.59%
same,Population Hoechst High Intensity Objects (%),[1],0%
same,Population Membrane Permeable-Phenotype (%),[1],5.97% and 4.26%
same,Population Mitochondria Different-Phenotype (%),[1],13.43% and 12.77%
same,Population Mitotic Cells (%),[1],97.3% and 84.09%
same,Population Normal (%),[1],100%
same,Population Pyknosed Nuclei (%),[1],43.53% and 16.99%
same,Population Tubulin-Different-Phenotype (%),[1],26.87% and 71.81%
same,Total Cell Count,[1],170 and 259
same,Population Apoptotic (%),[2],18.84% and 24.56%
same,Population Fragmented Nuclei (%),[2],21.15% and 12.73%
same,Population Healthy Nuclei (%),[2],34.62% and 72.47%
same,Population Hoechst High Intensity Objects (%),[2],0%
same,Population Membrane Permeable-Phenotype (%),[2],1.85% and 8.24%
same,Population Mitochondria Different-Phenotype (%),[2],48.15% and 27.24%
same,Population Mitotic Cells (%),[2],81.16% and 75.44%
same,Population Normal (%),[2],100%
same,Population Pyknosed Nuclei (%),[2],44.23% and 14.81%
same,Population Tubulin-Different-Phenotype (%),[2],55.56% and 80.65%
same,Total Cell Count,[2],156 and 385
same,Population Fragmented Nuclei (%),[3],8.12% and 9.88%
same,Population Healthy Nuclei (%),[3],60.62% and 75.1%
same,Population Hoechst High Intensity Objects (%),[3],0%
same,Population Membrane Permeable-Phenotype (%),[3],6.19% and 3.68%
same,Population Mitochondria Different-Phenotype (%),[3],23.71% and 17.89%
same,Population Mitotic Cells (%),[3],90% and 52.63%
same,Population Normal (%),[3],100%
same,Population Pyknosed Nuclei (%),[3],31.25% and 15.02%
same,Population Tubulin-Different-Phenotype (%),[3],34.02% and 66.32%
same,Total Cell Count,[3],160 and 253
same,Population Apoptotic (%),[4],52.31% and 34.69%
same,Population Healthy Nuclei (%),[4],37.75% and 81.53%
same,Population Hoechst High Intensity Objects (%),[4],0%
same,Population Membrane Permeable-Phenotype (%),[4],5.26% and 2.72%
same,Population Mitochondria Different-Phenotype (%),[4],43.86% and 34.14%
same,Population Mitotic Cells (%),[4],47.69% and 65.31%
same,Population Normal (%),[4],100%
same,Population Tubulin-Different-Phenotype (%),[4],57.89% and 76.44%
same,Total Cell Count,[4],151 and 406
same,Population Apoptotic (%),[5],16.67% and 20.83%
same,Population Fragmented Nuclei (%),[5],12.14% and 10.42%
same,Population Healthy Nuclei (%),[5],77.46% and 80.31%
same,Population Hoechst High Intensity Objects (%),[5],0%
same,Population Membrane Permeable-Phenotype (%),[5],0.75% and 1.92%
same,Population Mitochondria Different-Phenotype (%),[5],11.19% and 8.17%
same,Population Mitotic Cells (%),[5],83.33% and 79.17%
same,Population Normal (%),[5],100%
same,Population Pyknosed Nuclei (%),[5],10.4% and 9.27%
same,Population Tubulin-Different-Phenotype (%),[5],27.61% and 62.5%
same,Total Cell Count,[5],173 and 259
same,Population Apoptotic (%),[6],64.71% and 51.61%
same,Population Fragmented Nuclei (%),[6],24.65% and 10.26%
same,Population Healthy Nuclei (%),[6],51.41% and 82.52%
same,Population Hoechst High Intensity Objects (%),[6],0%
same,Population Membrane Permeable-Phenotype (%),[6],1.37% and 2.82%
same,Population Mitotic Cells (%),[6],35.29% and 48.39%
same,Population Normal (%),[6],100%
same,Population Tubulin-Different-Phenotype (%),[6],49.32% and 60.73%
